Assay [1] deals with Macrophage-stimulating protein receptor (Homo sapiens) (UniProt Q04912). In words: Inhibition of wild-type human partial length MST1R (I1057 to L1363 residues) expressed in Escherichia coli BL21 assessed as residual activity at 1000 nM after 30 mins by Kinomescan method relative to control.
Assay [2] has as its target Dual specificity tyrosine-phosphorylation-regulated kinase 1B (Homo sapiens) (UniProt Q9Y463). Nature of the assay: Inhibition of wild-type human full length DYRK1B (M1 to S629 residues) expressed in Escherichia coli BL21 assessed as residual activity at 1000 nM after 30 mins by Kinomescan method relative to control. The essentials:
(§1)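 Single-concentration screen at 1 µM across a 456-kinase KINOMEscan panel. The read-out is Percent Control for each kinase.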

The target of assay [3] is Leukocyte tyrosine kinase receptor (Homo sapiens) (UniProt P29376). In words: Inhibition of wild-type human partial length LTK (P422 to S744 residues) expressed in Escherichia coli BL21 assessed as residual activity at 1000 nM after 30 mins by Kinomescan method relative to control.
For assay [4], the target named is Serine/threonine-protein kinase 32A (Homo sapiens) (UniProt Q8WU08). In words: Inhibition of wild-type human full length YANK1 (M1 to L396 residues) expressed in HEK293 cells assessed as residual activity at 1000 nM after 30 mins by Kinomescan method relative to control. In kind it is cell-based.
Assay [5] concerns the target Serine/threonine-protein kinase MRCK alpha (Homo sapiens) (UniProt Q5VT25). Nature of the assay: Inhibition of wild-type human partial length MRCKA (L57 to V418 residues) expressed in Escherichia coli BL21 assessed as residual activity at 1000 nM after 30 mins by Kinomescan method relative to control.
Assay [6] has as its target Dual specificity mitogen-activated protein kinase kinase 1 (Homo sapiens) (UniProt Q02750). Nature of the assay: Inhibition of wild-type human full length MEK1 (M1 to V393 residues) expressed in HEK293 cells assessed as residual activity at 1000 nM after 30 mins by Kinomescan method relative to control. Type of assay: cell-based. The essentials:
as §1

The target in assay [7] is Serine/threonine-protein kinase WNK1 (Homo sapiens) (UniProt Q9H4A3). In words: Inhibition of wild-type human partial length WNK1 (Q194 to A490 residues) expressed in HEK293 cells assessed as residual activity at 1000 nM after 30 mins by Kinomescan method relative to control. In kind it is cell-based.
For assay [8], the target named is Serine/threonine-protein kinase BRSK1 (Homo sapiens) (UniProt Q8TDC3). In words: Inhibition of wild-type human partial length BRSK1 (M1 to E754 residues) expressed in Escherichia coli BL21 assessed as residual activity at 1000 nM after 30 mins by Kinomescan method relative to control.
Assay [9] addresses Death-associated protein kinase 3 (Homo sapiens) (UniProt O43293). Nature of the assay: Inhibition of wild-type human partial length DAPK3 (M1 to A277 residues) expressed in Escherichia coli BL21 assessed as residual activity at 1000 nM after 30 mins by Kinomescan method relative to control.
In assay [10] the test system is Serine/threonine-protein kinase B-raf (Homo sapiens), P15056 [V600E]. Nature of the assay: Inhibition of human partial length BRAF V600E mutant (S429 to E741 residues) expressed in HEK293 cells assessed as residual activity at 1000 nM after 30 mins by Kinomescan method relative to control. In kind it is cell-based. The essentials: (§2)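 KINOMEscan binding panel of 456 kinases, with the test compound at a single concentration of 1 µM. Read-out is Percent Control.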

Assay [11] concerns Tyrosine-protein kinase ABL1 (Homo sapiens), P00519 [M351T]. Nature of the assay: Inhibition of human phosphorylated ABL1 M351T mutant (S229 to K512 residues) expressed in HEK293 cells assessed as residual activity at 1000 nM after 30 mins by Kinomescan method relative to control. In kind it is cell-based. An outline of the steps:
(§3)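 Single-point screen at a fixed 1 µM, run within a 456-kinase DiscoveRx KINOMEscan panel. Each kinase's read-out is Percent Control, i.e. signal relative to a control without compound. Hits were scored by a Percent Control < 35 cut-off, and an S(35) selectivity score was calculated across the non-mutant kinases.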

Assay [12] concerns the target Fibroblast growth factor receptor 1 (Homo sapiens, UniProt P11362). In words: Inhibition of wild-type human partial length FGFR1 (P357 to V669 residues) expressed in Escherichia coli BL21 assessed as residual activity at 1000 nM after 30 mins by Kinomescan method relative to control.
For assay [13], the target named is cAMP-dependent protein kinase catalytic subunit beta (Homo sapiens) (UniProt P22694). In words: Inhibition of wild-type human full length PKAC-beta (M1 to F351 residues) expressed in Escherichia coli BL21 assessed as residual activity at 1000 nM after 30 mins by Kinomescan method relative to control. An outline of the steps:
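Single-concentration screen at 1 µM against a 456-kinase panel (KINOMEscan). Read-out is Percent Control for each kinase. Across the 403 non-mutant kinases, an S(35) selectivity score was derived as the fraction of kinases with Percent Control < 35.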

Assay [14] addresses Insulin receptor (Homo sapiens) (UniProt P06213). Nature of the assay: Inhibition of wild-type human partial length INSR (P997 to E1318 residues) expressed in HEK293 cells assessed as residual activity at 1000 nM after 30 mins by Kinomescan method relative to control. In kind it is cell-based.
Assay [15] concerns the target Serine/threonine-protein kinase D3 (Homo sapiens) (UniProt O94806). Nature of the assay: Inhibition of wild-type human partial length PRKD3 (S543 to E863 residues) expressed in Escherichia coli BL21 assessed as residual activity at 1000 nM after 30 mins by Kinomescan method relative to control.
Assay [16] has as its target Casein kinase II subunit alpha' (Homo sapiens) (UniProt P19784). Nature of the assay: Inhibition of wild-type human full length CSNK2A2 (M1 to R350 residues) expressed in HEK293 cells assessed as residual activity at 1000 nM after 30 mins by Kinomescan method relative to control. In kind it is cell-based. An outline of the steps: as §3
Assay [17] concerns the target cAMP-dependent protein kinase catalytic subunit PRKX (Homo sapiens) (UniProt P51817). Nature of the assay: Inhibition of wild-type human partial length PRKX (M1 to F358 residues) expressed in Escherichia coli BL21 assessed as residual activity at 1000 nM after 30 mins by Kinomescan method relative to control.
Assay [18] deals with Myosin light chain kinase (Homo sapiens) (UniProt Q32MK0). In words: Inhibition of wild-type human partial length MLCK (D488 to K800 residues) expressed in Escherichia coli BL21 assessed as residual activity at 1000 nM after 30 mins by Kinomescan method relative to control.
The test system of assay [19] is Mast/stem cell growth factor receptor Kit (Homo sapiens), P10721 [V559D,V654A]. Nature of the assay: Inhibition of human partial length KIT V559D/V654A double mutant (Y545 to D952 residues) expressed in Escherichia coli BL21 assessed as residual activity at 1000 nM after 30 mins by Kinomescan method relative to control. An outline of the steps:
as §2

The test system of assay [20] is Leucine-rich repeat serine/threonine-protein kinase 2 (Homo sapiens), Q5S007 [G2019S]. Nature of the assay: Inhibition of human partial length LRRK2 G2019S mutant (H970 to E2527 residues) expressed in HEK293 cells assessed as residual activity at 1000 nM after 30 mins by Kinomescan method relative to control. Type of assay: cell-based. The essentials: as §2

The values below come from ChEMBL document CHEMBL4043093, “2-Oxo-3, 4-dihydropyrimido[4, 5-d]pyrimidinyl derivatives as new irreversible pan fibroblast growth factor receptor (FGFR) inhibitors” (Eur J Med Chem, 2017).

As for `COc1cc(OC)c(Cl)c(N2Cc3cnc(Nc4ccc(F)cc4)nc3N(C3CCN(C(=O)/C=C/CN(C)C)CC3)C2=O)c1Cl`, the Activity in [1] amounted to 95%; in [2], 81%; in assay [3], 95%; in [4], 100%; in [5], 98%; in [6] it was 100%. Also, the Activity in assay [7] was found to be 59%; in assay [8], 100%; in [9], 100%; in [10], 83%; in assay [11], 47%; in assay [12], 0.6%. The Activity in assay [13] worked out at 95%; in assay [14], 87%; in assay [15], 100%; in assay [16], 100%; in assay [17] it was 100%; in [18], 99%. Moreover, the Activity was found to be 99% in assay [19] and 98% in assay [20].
